Source: PubChem BioAssay (The Scripps Research Institute Molecular Screening Center)
SMARCA2 act: SMARCA2 (BRM) function activators, primary screen, cell-based, luminescence, high throughput | actives 1% (n = 370,000) | activation, % at 9.1 µM | MG213 cells, MMTV-luciferase reporter, dexamethasone, overnight | AID 652017, 2013; in the data active = activation above about 7.8%;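 note: 0% = vehicle wells and 100% = reference activator wells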
GalR3 antag: GalR3 antagonists in HEK293 cells, primary screen, cell-based, fluorescence readout. actives 0.44% (n = 360,000). Galanin receptor type 3 (Homo sapiens), O60755. HEK293 GalR3-CNG cAMP membrane potential fluorescence; galR3 body fused to GalR1 C-terminus. inhibition, % at 3 µM;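 active = inhibition above the screen-wide average plus 3 SD, cut at about 13% in these data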;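 note: forskolin and galanin both at EC90 stimulate the cells; cAMP rise reported by CNG channel membrane potential dye signal; 0% = forskolin plus galanin with DMSO and 100% = forskolin alone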
Target sequence (O60755 1-299 limits assumed): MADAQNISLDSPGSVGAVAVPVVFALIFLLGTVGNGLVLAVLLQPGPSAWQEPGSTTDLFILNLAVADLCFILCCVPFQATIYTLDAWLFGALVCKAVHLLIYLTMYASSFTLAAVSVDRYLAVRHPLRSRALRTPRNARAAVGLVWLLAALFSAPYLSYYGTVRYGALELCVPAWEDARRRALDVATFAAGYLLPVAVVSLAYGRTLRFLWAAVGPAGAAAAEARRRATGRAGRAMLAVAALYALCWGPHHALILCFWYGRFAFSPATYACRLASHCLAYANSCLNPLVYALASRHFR
NR2E3 ag-1: NR2E3 agonists in two-hybrid cells, primary screen, cell-based, luminescence, CHO-S, Gal4-NCOR/VP16-NR2E3 | actives 0.35% (n = 360,000) | Photoreceptor-specific nuclear receptor (Homo sapiens), Q9Y5X4 | luciferase | AID 602229, 2012 | inhibition of corepressor binding, % at 3.98 µM;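 active = inhibition above the mean of all tested compounds plus 3 SD, cut at about 70% in these data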;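 note: 0% = DMSO with NR2E3 transfected cells and 100% = cells lacking NR2E3 construct; higher means lower luciferase signal from less NR2E3 corepressor binding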
NR2E3 ag-2: inhibitors of NR2E3-RetCOR corepressor binding, primary screen, NR2E3 agonist project, biochemical, TR-FRET, GST-NR2E3, biotin-RetCOR; inhibition of corepressor binding, % at 4.78 µM; 1536-well; Photoreceptor-specific nuclear receptor (Homo sapiens), Q9Y5X4; AID 2300, 2010; actives 0.12% (n = 320,000);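 active = percent inhibition above the cutoff of mean plus 3 SD of all tested compounds, set per screening campaign, cut at about 20% in these data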;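 note: 0% = DMSO wells and 100% = biotin wells as full block of FRET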
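Material: NR2E3–RetCOR corepressor complex / Incubation: Compound–protein incubation for 5 h at 4 °C / Dosing: compound at 4.8 µM, single dose / Detection: time-resolved FRET / Benchmarks: high control biotin, low control 0.6% DMSO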
COUP-TFII inh: NR2F2 transcriptional activity inhibitors, primary screen, cell-based, luciferase reporter, HEK293T, luminescence | inhibition, % at 8.6 µM | HEK293T NGFI-A luciferase reporter | actives 0.7% (n = 370,000) | COUP transcription factor 2 (Homo sapiens), P24468;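 active = inhibition above a per-plate cutoff, mean inhibition of test wells between control levels plus 3 SD, cut at about 38% in these data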;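 note: cells cotransfected with COUP-TFII expression vector driving the NGFI-A reporter; 0% = median of COUP-TF2 test wells and 100% = reporter-only cells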
NR2E3 ag confirm: NR2E3 agonists, confirmation, biochemical, TR-FRET; shares compounds with NR2E3 ag-2; cell-free NR2E3 corepressor release, 5 h; activation (reported as inhibition), % at 3.98 µM; actives 39% (n = 360); in the data active = activation above about 20%
PPARg-NCOR2 ag: agonists of PPARg-NCOR2 corepressor interaction, counter-screen for NR2E3 agonist project, biochemical, TR-FRET; shares compounds with NR2E3 ag-2; TR-FRET PPARg-NCOR2 coregulator interaction; inhibition, % at 3.98 µM; actives 45% (n = 360); AID 504787, 2011; in the data active = inhibition above about 20%;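 note: 0% = DMSO vehicle and 100% = wells without protein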
* = called active by the depositor; nt = no result shown. Most compounds without a hit are left out; they make up all but 2.2% or so of the library.

SMILES	SMARCA2 act	GalR3 antag	NR2E3 ag-1	NR2E3 ag-2	COUP-TFII inh	NR2E3 ag confirm	PPARg-NCOR2 ag
CCOC(=O)C(CNc1ccc(OCc2ccccc2)cc1)NC(=O)c1ccccc1 (centres undefined)	1.4	-8.6	nt	nt	-17.2	nt	nt
O=c1c2oc3ccccc3c2[nH]c(=S)n1-c1ccc(F)cc1	2.7	-2.1	8.1	44.0*	15.5	32.3*	24.3*
CCSc1cnn(-c2ccccc2)c(=O)c1SCC	-1.4	-2.0	-17.1	21.5*	-0.8	4.2	0.3
COc1ccc(C(=O)Nc2nnc(Cc3ccccc3)s2)c(OC)c1	0.5	-3.6	-36.6	47.4*	-2.7	-8.8	11.7
Cc1ccc(-n2c(=S)[nH]c3c(oc4ccccc43)c2=O)cc1C	-3.0	-2.9	-26.2	42.7*	0.4	35.2*	32.7*
CCCCCCCCN1C(=O)[C@@H](CC(=O)NCc2ccccc2)C[C@@]2(C(=O)OC)C1=C[C@H](COCc1ccccc1)O[C@@H]2C	-2.5	nt	nt	nt	20.2	nt	nt
COc1ccc(C(=O)Nc2ccc(NC(=O)c3ccccc3)cc2)cc1S(=O)(=O)N1CCOCC1	-1.2	-5.2	-28.9	-1.0	-9.0	nt	nt
COC(=O)[C@@H]1C[C@@]2(c3ccccc3)c3ccccc3N(S(=O)(=O)c3ccccc3)[C@H]2N1C(=O)CNC1CCCCC1	-3.6	nt	nt	nt	22.8	nt	nt
CCOC(=O)[C@]12CCCC=C1N(Cc1ccc(OC)cc1)C(=O)[C@@H]2CC(=O)NCCC(C)C	-3.4	nt	nt	nt	7.5	nt	nt
CCc1cc2cc(C(=O)Nc3ccc(F)cc3)sc2s1	0.1	-4.4	-5.6	29.6*	-32.1	3.9	-12.6
N#Cc1ccc(OCC(=O)NCC2(N3CCCCC3)CCCCC2)cc1	6.2	-5.3	-20.7	0.4	1.4	nt	nt
c1ccc(CCNc2ncnc3c2nnn3Cc2ccccc2)cc1	4.1	-5.1	-18.2	22.2*	2.7	-10.8	-4.8
O=C(N/N=C/c1ccccn1)c1ccncc1	-0.4	-11.8	-53.7	-1.8	8.8	nt	nt
O=C(O)C1CCN(c2nc(-c3ccccc3)c3cc(Br)ccc3n2)CC1	0.0	-11.8	-59.2	20.9*	19.4	23.7*	25.0*
Cc1ccc(-n2c(SCC(=O)N/N=C/C=C\c3ccccc3[N+](=O)[O-])nnc2-c2ccccc2)cc1	0.4	nt	nt	nt	-0.7	nt	nt
Cc1cc(C(=O)O)ccc1-n1c(C)ccc1C	nt	nt	nt	21.4*	nt	22.8*	-3.8
COc1ccc(/C=C2/SC(=S)N(CCCC(=O)Nc3ccc(O)cc3)C2=O)cc1	-4.8	1.4	41.7	2.2	19.9	nt	nt
COc1ccc2[nH]c(=O)c(COC(=O)c3cccs3)cc2c1	-1.7	-6.2	-17.9	-1.8	1.1	nt	nt
O=C1C=C(N2CCOCC2)c2ccccc2C1=O	-9.2	-11.1	17.1	33.2*	10.4	37.8*	64.6*
Cc1ccc(NC(=O)C2CCCN2S(=O)(=O)c2cccnc2)cc1C (centres undefined)	-4.1	nt	nt	nt	9.4	nt	nt
CCCCCC[C@@H](CN(CCCC)S(C)(=O)=O)c1ccccc1	-1.0	nt	nt	nt	0.1	nt	nt
C=CCn1c(SCC(=O)Nc2cccc(S(N)(=O)=O)c2)nnc1C1CCCCC1	-0.8	-5.0	-12.2	41.9*	-8.5	-1.4	-3.3
COc1ccc(-c2cc(NC(C)=O)c3ncc(-c4ccc(OC)c(OC)c4)n3c2)cc1OC	1.1	-2.3	22.0	nt	-13.3	nt	nt
